Data published in publication PMC8662605 (Molecular Biology and Evolution, 2021).

Legend:
[1] = system: white-faced saki Tas2R16 (wild-type, 172N); assay type: cell-based, white-faced saki (Pithecia pithecia)
[2] = system: 172K mutant of the white-faced saki Tas2R16; assay: functional heterologous cell expression assay, calcium mobilization, mutagenesis; assay type: cell-based, white-faced saki (Pithecia pithecia); conditions: for EC50: 172K mutant of white-faced saki Tas2R16
Method in brief: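 Saki Tas2R16 (wild-type, or the reverse 172K mutant made by site-directed mutagenesis) was expressed from HSV-tagged pcDNA5/FRT vectors, transiently transfected into HEK293 cells stably expressing chimeric Gα16-gust44. Calcium mobilisation on bitter stimulation was recorded on a fluorescence plate reader. EC50 came from nonlinear sigmoidal dose–response fits with variable slope. Cell-surface receptor expression was measured by imaging cytometry.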

[3] = target: T1, human Tas2R16 (Homo sapiens, UniProt Q9NYV7); assay type: cell-based
T1 sequence (Q9NYV7 1-291): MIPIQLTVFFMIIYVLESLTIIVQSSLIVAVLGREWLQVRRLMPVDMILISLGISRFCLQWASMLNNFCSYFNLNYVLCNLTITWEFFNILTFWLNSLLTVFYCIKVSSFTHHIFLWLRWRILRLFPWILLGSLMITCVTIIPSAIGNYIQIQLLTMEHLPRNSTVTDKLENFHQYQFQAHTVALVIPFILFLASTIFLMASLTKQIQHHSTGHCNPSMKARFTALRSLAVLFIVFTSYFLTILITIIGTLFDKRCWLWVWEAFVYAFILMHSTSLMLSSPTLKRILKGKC

[4] = 172K saki mutant versus wild-type (172N)

Compound	EC50 [1] [µM]	EC50 [2] [µM]	fold increased EC50 value compared with the wild-type [2, 4] [fold]	sensitivity compared with the wild-type [2, 4]	EC50 [3] [µM]
O=Cc1ccccc1O[C@@H]1O[C@H](CO)[C@@H](O)[C@H](O)[C@H]1O [helicin]	500 ± 40	890 ± 110	~2	about 50%	
OCc1ccccc1O[C@@H]1O[C@H](CO)[C@@H](O)[C@H](O)[C@H]1O [salicin]	510 ± 30	1120 ± 190		about 50%	490 ± 80
